For orientation: IC50 means the concentration that inhibits the measured activity by half. What is called IC25 is the point of the concentration-response curve where the effect stands at 25%.

Structures are written as SMILES. Calls of active or inactive are those of the source. The rule behind the calls is not given here.

Test [1] concerns OVCAR-3. The experiment in a line: Induction of DNA damage response in human OVCAR-3 cells assessed as CHK1 Ser345 phosphorylation at 2.5 uM in presence of 2.5 nM CHK1 inhibitor LY2606368 after 24 hrs by Western blot analysis. The test is classed as functional, cell-based. The method, boiled down: (§1)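 Cells were exposed to JQ1 (2.5 μM) and/or LY2606368 (2.5 nM) for 24hr. Sub-confluent cells were lysed in 1% NP40 buffer with protease and phosphatase inhibitors, and protein was measured by BCA. Total lysates were blotted for phospho-CHK1 (Ser345) and CHK1 with GAPDH as loading control, using HRP chemiluminescence detection. Blots were repeated three times.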
(A western blot detects proteins with antibodies after separation by electrophoresis.)

Test [2] deals with OVCAR-5. The experiment in a line: Cytotoxicity against human OVCAR-5 cells assessed as reduction in cell viability after 3 days by XTT assay. The class given is functional, cell-based. The settings on record: OVCAR-5, 72 h. The gist of the method: (§2)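 Ovarian cancer lines in RPMI with 10% heat-inactivated FBS were seeded at 2,000-4000 cells/well in triplicate. Drug from DMSO stock was added 24hr later, and XTT was read 3 days after drug addition. Proliferation is relative to negative control, and IC50 was calculated from the individual XTT data points.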
In general terms: Formazan colour is commonly taken as a measure of viable cells.

Test [3] relates to SK-OV-3. Kind of test: Cytotoxicity against human SK-OV-3 cells assessed as reduction in cell viability after 3 days by XTT assay. The class given is functional, cell-based. The settings on record: SK-OV-3, 72 h. The gist of the method:
as §2

For test [4], the system named is SK-OV-3. Kind of test: Induction of DNA damage response in human SK-OV-3 cells assessed as CHK1 Ser345 phosphorylation at 2.5 uM in presence of 2.5 nM CHK1 inhibitor LY2606368 after 24 hrs by Western blot analysis. The test is classed as functional, cell-based. The gist of the method:
as §1

In test [5] the test system is OVCAR-8. The experiment in a line: Induction of cell cycle arrest in human OVCAR-8 cells assessed as accumulation of cells at G1 phase at 2.5 uM for 20 hrs by propidium iodide staining based flow cytometry. The class given is functional. Background: In flow cytometry, cells or beads pass a laser one at a time.
For test [6], the system named is OVCAR-8. Kind of test: Cytotoxicity against human OVCAR-8 cells assessed as reduction in cell viability after 3 days by XTT assay. The class given is functional, cell-based. Particulars: OVCAR-8, 72 h. The gist of the method: as §2
In test [7] the test system is OVCAR-5. Kind of test: Induction of DNA damage response in human OVCAR-5 cells assessed as CHK1 Ser345 phosphorylation at 2.5 uM in presence of 2.5 nM CHK1 inhibitor LY2606368 after 24 hrs by Western blot analysis. The test is classed as functional, cell-based. The gist of the method: as §1
The next test relates to IGROV-1. Kind of test: Induction of DNA damage response in human IGROV-1 cells assessed as CHK1 Ser345 phosphorylation at 2.5 uM in presence of 2.5 nM CHK1 inhibitor LY2606368 after 24 hrs by Western blot analysis. The class given is functional, cell-based. The method, boiled down:
as §1

Test [8] addresses Bromodomain-containing protein 4 (Homo sapiens) (UniProt O60885). Particulars: OVCAR-8, dose 500.0 nM, time 24.0 hrs.
Test [9] relates to OVCAR-8. The experiment in a line: Induction of DNA damage response in human OVCAR-8 cells assessed as CHK1 Ser345 phosphorylation at 2.5 uM in presence of 2.5 nM CHK1 inhibitor LY2606368 after 24 hrs by Western blot analysis. The class given is functional, cell-based. The method, boiled down: as §1
Test [10] has as its system OVCAR-8. Kind of test: Effect on gamma-H2AX phosphorylation in nucleus of human OVCAR-8 cells at 2.5 uM for 20 hrs by immunofluorescent staining. The class given is functional, cell-based. The gist of the method: (§3)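 Cells were serum-starved for 16hr, then given JQ1 2.5 μM and/or LY2606368 10 nM for 20hr. They were fixed in 4% paraformaldehyde, permeabilized with 0.25% Triton X-100, and blocked in 10% goat serum. γ-H2AX (Ser139/Tyr142) antibody at 1:200 was applied for 2hr, then an Alexa Fluor secondary for 1hr at 4°C. Signal was read by flow cytometry.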

The subject of test [11] is OVCAR-3. The experiment in a line: Cytotoxicity against human OVCAR-3 cells assessed as reduction in cell viability after 3 days by XTT assay. Particulars: OVCAR-3, 72 h. The test is classed as functional, cell-based. The method, boiled down:
as §2

Test [12] relates to OVCAR-8. The experiment in a line: Effect on gamma-H2AX expression in human OVCAR-8 cells at 2.5 uM for 20 hrs by immunofluorescent staining. The class given is functional, cell-based. The method, boiled down: as §3
In test [13] the test system is A2780. The experiment in a line: Induction of DNA damage response in human A2780 cells assessed as CHK1 Ser345 phosphorylation at 2.5 uM in presence of 2.5 nM CHK1 inhibitor LY2606368 after 24 hrs by Western blot analysis. The test is classed as functional, cell-based. The gist of the method:
as §1

For test [14], the system named is A2780. Kind of test: Cytotoxicity against human A2780 cells assessed as reduction in cell viability after 3 days by XTT assay. The settings on record: A2780, 72 h. The class given is functional, cell-based. The method, boiled down: as §2
Test [15] deals with Bromodomain-containing protein 4 (Homo sapiens) (UniProt O60885). Particulars: OVCAR-8, dose 500.0 nM, time 24.0 hrs. This is another data set of the same source.
Test [16] relates to OVCAR-3. The experiment in a line: Cytotoxicity against human OVCAR-3 cells assessed as reduction in cell viability at 10 nM in presence of siCBX5 after 3 days by XTT assay. The settings on record: time 3.0 day. The class given is functional, cell-based. The method, boiled down: (§4)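 Cells were transfected with siRNA (final 20nM, DharmaFECT1) and seeded in 3 replicates 24hr later. Drug was added 24hr after seeding. Viability was read by XTT and normalized to siNeg-transfected cells.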

In test [17] the test system is OVCAR-8. Kind of test: Induction of abnormal nuclear morphology in human OVCAR-8 cells assessed as loss of nuclear roundness at 10 nM in presence of siCBX5 by immunostaining. The test is classed as functional, cell-based. The gist of the method: (§5)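 Ovcar8 cells were transfected with 20nM siRNA; for co-transfection, 10nM of each. At 24hr they were plated on coverslips, and 8hr later LY2606368 10nM was added for 24hr. Cells were fixed (4% paraformaldehyde), permeabilized (0.25% Triton X-100), blocked (10% goat serum) and stained for H3K4me3, γ-H2AX and DAPI. Sphericity is the ratio of two perpendicular nuclear diameters, over multiple fields of 10-40 cells.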

The test system of test [18] is OVCAR-5. The experiment in a line: Cytotoxicity against human OVCAR-5 cells assessed as reduction in cell viability at 10 nM in presence of siCBX5 after 3 days by XTT assay. The test is classed as functional, cell-based. The settings on record: time 3.0 day. The method, boiled down: as §4
The test system of test [19] is OVCAR-8. The experiment in a line: Induction of abnormal nuclear morphology in human OVCAR-8 cells at 10 nM by immunostaining. The test is classed as functional, cell-based. The gist of the method: as §5
The subject of test [20] is SK-OV-3. Kind of test: Cytotoxicity against human SK-OV-3 cells assessed as reduction in cell viability at 10 nM in presence of siCBX5 after 3 days by XTT assay. The test is classed as functional, cell-based. The settings on record: time 3.0 day. The gist of the method:
as §4

Test [21] relates to OVCAR-8. The experiment in a line: Cytotoxicity against human OVCAR-8 cells assessed as reduction in cell viability at 10 nM in presence of siCBX5 after 3 days by XTT assay. The test is classed as functional, cell-based. The settings on record: time 3.0 day. The method, boiled down:
as §4

As to `Cc1sc2c(c1C)C(c1ccc(Cl)cc1)=N[C@@H](CC(=O)OC(C)(C)C)c1nnc(C)n1-2`, the outcome in the test on OVCAR-3 [1], in the test on SK-OV-3 [4], in the test with OVCAR-5 [7], with IGROV-1, with OVCAR-8 [9] and with OVCAR-8 [10] was inactive. For the same compound, the outcome in the test on OVCAR-8 [12] and in the test with A2780 [13] was inactive. Also, the IC50 with OVCAR-5 [2], in the test on SK-OV-3 [3], in the test on OVCAR-8 [6], in the test with OVCAR-3 [11] and in the test on A2780 [14] was 100 nM throughout. The outcome in the test on OVCAR-8 [5] was Active. Further, the inhibition result in test [8] and in test [15] was “Active” each time.
Take `COc1cccc(OCCCN)c1-c1cc(Nc2cnc(C#N)cn2)n[nH]1` [PREXASERTIB]: the result in the test on OVCAR-3 [16], in the test with OVCAR-8 [17], in the test with OVCAR-5 [18], in the test on SK-OV-3 [20] and in the test with OVCAR-8 [21] was inactive. The IC50 is 3 nM in the test on OVCAR-5 [2]; 10 nM with SK-OV-3 [3]; 10 nM with OVCAR-8 [6]; 12 nM with OVCAR-3 [11]; 40 nM in the test on A2780 [14]. For the same compound, the IC25 with OVCAR-5 [2] (time 3 day) was determined as 1.5 nM; with SK-OV-3 [3] (time 3 day), 4 nM; with OVCAR-8 [6] (time 3 day), 5 nM; in the test on OVCAR-3 [11] (time 3 day), 6 nM; with A2780 [14] (time 3 day), 10 nM. Further, the outcome in the test with OVCAR-8 [19] was Active.

The values are drawn from ChEMBL document CHEMBL5674874, “BRD4 facilitates DNA damage response and represses CBX5/Heterochromatin protein 1 (HP1)” (Oncotarget, 2017).
